Results from ChEMBL document CHEMBL4376818, “Discovery of Novel Pyrazolo-pyridone DCN1 Inhibitors Controlling Cullin Neddylation” (J Med Chem, 2019).
Values after ≈ are worked out from the molar mass of the structure shown. Active and inactive are the calls of the source. The rule behind the calls is not given here.

Columns and labels:
[1] = target: DCN1-like protein 1/NEDD8-conjugating enzyme Ubc12 (Homo sapiens, UniProt Q96GG9); assay: Inhibition of biotinylated DCN1 (unknown origin) - AlexaFluor488 labelled UBE2M (unknown origin) protein-protein interaction after 1 hr by TR-FRET assay
Sequence of DCN1-like protein 1/NEDD8-conjugating enzyme Ubc12 (Q96GG9 whole entry): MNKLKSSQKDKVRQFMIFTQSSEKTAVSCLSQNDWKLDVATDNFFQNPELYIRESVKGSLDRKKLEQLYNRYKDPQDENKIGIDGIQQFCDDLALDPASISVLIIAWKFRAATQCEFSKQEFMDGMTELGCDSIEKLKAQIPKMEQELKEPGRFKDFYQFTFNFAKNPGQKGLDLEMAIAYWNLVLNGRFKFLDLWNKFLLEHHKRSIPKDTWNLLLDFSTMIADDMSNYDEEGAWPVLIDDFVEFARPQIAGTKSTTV
Sequence of DCN1-like protein 1/NEDD8-conjugating enzyme Ubc12 (P61081 whole entry, further chain): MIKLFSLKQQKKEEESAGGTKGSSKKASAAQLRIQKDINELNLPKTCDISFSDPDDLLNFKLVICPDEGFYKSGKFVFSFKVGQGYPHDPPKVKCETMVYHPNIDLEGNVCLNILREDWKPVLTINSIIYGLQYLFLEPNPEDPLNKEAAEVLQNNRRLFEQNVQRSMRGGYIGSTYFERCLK

BJ = assay: Cytotoxicity against human BJ cells assessed as cell growth inhibition after 72 hrs by Celltiter-Glo assay; type: cell-based
How it was run: (§1)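 Cells were seeded overnight at 37 °C, 5% CO2, at densities validated for logarithmic growth (BJ 1000 cells/well, HCC95 600 cells/well), then treated with ten 3-fold serial dilutions from DMSO stocks for 72 h. […] Fit on a semi-log plot; ≥3 technical and 2 biological replicates.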

HCC95 [2] = assay: Cytotoxicity against human HCC95 cells overexpressing DCN1 assessed as cell growth inhibition after 72 hrs by Celltiter-Glo assay; type: cell-based; details: HCC95, 72 h; how it was run: as §1
[3] = Kinetic aqueous solubility of compound at pH 7.4; type: physicochemical; details: buffer, read-out: Kinetic_solubility
How it was run: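 Kinetic aqueous solubility was measured in pH 7.4 buffer. Values are reported as means ± standard deviation from at least one independent experiment run in triplicate.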

[4] = Half life in mouse microsomes at 0.8 uM; type: ADME, Microsome
How it was run: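 Oxidative metabolic stability in murine liver microsomes, drug at 0.8 µM. Half-life is reported as mean ± SD from at least one independent experiment run in triplicate.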

HCC95 [5] = assay: Induction of ROS generation in human HCC95 cells at 30 uM after 5 hrs by H2DCFDA dye based fluorescence assay; type: functional, cell-based
How it was run: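 HCC95 cells were seeded at 25,000 cells/well and incubated overnight. They were PBS-washed, loaded with DCFDA for 45 min at 37 °C in the dark, washed twice, then exposed to compound in buffer for 5 h at 37 °C in the dark. Fluorescence was read at Ex/Em 485/535 nm.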

[6] = target: T1, DCN1-like protein 5 (Homo sapiens) (UniProt Q9BTE7); assay: Inhibition of DCN5 (unknown origin) assessed as decrease in DCN1-stimulated NEDD8 transfer from UBE2M to CUL2 at 60 uM after 10 sec by pulse-chase assay
T1 sequence (whole entry): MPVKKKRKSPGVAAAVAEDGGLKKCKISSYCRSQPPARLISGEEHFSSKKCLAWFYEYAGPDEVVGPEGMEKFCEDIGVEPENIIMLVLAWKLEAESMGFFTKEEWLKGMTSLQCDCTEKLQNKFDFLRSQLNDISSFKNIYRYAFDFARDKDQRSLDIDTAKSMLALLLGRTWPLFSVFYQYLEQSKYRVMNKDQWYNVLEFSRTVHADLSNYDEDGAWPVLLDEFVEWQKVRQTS

[7] = target: DCN1-like protein 2 (Homo sapiens) (UniProt Q6PH85); assay: Inhibition of DCN2 (unknown origin) assessed as decrease in DCN1-stimulated NEDD8 transfer from UBE2M to CUL2 at 10 uM after 10 sec by pulse-chase assay
Sequence of DCN1-like protein 2 (Homo sapiens) (Q6PH85 whole entry): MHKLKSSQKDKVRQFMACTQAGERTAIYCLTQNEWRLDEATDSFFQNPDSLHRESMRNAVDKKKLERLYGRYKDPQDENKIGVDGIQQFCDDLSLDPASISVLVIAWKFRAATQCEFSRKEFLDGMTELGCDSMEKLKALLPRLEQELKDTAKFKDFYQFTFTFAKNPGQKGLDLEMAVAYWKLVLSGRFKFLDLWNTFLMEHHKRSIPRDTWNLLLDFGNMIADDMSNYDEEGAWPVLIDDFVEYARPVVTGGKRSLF

[8] = target: T2, DCN1-like protein 4 (Homo sapiens) (UniProt Q92564); assay: Inhibition of DCN4 (unknown origin) assessed as decrease in DCN1-stimulated NEDD8 transfer from UBE2M to CUL2 at 60 uM after 10 sec by pulse-chase assay
T2 sequence (whole entry): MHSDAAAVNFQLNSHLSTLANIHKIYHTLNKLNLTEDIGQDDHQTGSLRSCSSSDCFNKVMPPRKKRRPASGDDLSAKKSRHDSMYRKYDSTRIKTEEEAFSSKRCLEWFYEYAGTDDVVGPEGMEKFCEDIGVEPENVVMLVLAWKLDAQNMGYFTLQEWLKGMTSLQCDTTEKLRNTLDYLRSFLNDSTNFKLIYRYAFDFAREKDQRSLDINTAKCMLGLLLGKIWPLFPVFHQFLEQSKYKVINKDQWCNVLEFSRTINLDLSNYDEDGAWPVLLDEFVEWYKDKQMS

[9] = target: T3, DCN1-like protein 3 (Homo sapiens) (UniProt Q8IWE4); assay: Inhibition of DCN3 (unknown origin) assessed as decrease in DCN1-stimulated NEDD8 transfer from UBE2M to CUL2 at 120 uM after 10 sec by pulse-chase assay
T3 sequence (whole entry): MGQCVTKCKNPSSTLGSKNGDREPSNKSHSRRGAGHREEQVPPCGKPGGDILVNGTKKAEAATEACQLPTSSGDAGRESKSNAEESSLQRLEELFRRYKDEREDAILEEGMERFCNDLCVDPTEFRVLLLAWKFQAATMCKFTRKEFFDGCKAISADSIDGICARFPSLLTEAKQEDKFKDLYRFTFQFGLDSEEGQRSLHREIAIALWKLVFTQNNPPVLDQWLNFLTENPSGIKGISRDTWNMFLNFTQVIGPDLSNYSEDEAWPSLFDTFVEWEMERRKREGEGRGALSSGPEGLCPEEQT

Cc1ccc(C(=O)N[C@@H]2C(=O)Nc3c(c(C)nn3-c3ccccc3)[C@@H]2c2ccc(F)cc2)cc1
IC50 [1]: > 15 µM

Cc1nn(-c2ccccc2)c2c1[C@H](c1ccc(F)cc1)[C@H](NC(=O)c1cccc(C(C)(C)C)c1)C(=O)N2
IC50 [1]: > 15 µM

Cc1cccc(C(=O)N[C@@H]2C(=O)Nc3c(c(C)nn3-c3ccccn3)[C@@H]2c2ccc(F)cc2)c1
IC50 [1]: > 15 µM

Cc1cccc(C(=O)N[C@@H]2C(=O)Nc3c(c(C)nn3-c3ccccc3)[C@@H]2c2cccnc2)c1
IC50 [1]: > 15 µM

Cc1cccc(C(=O)N[C@@H]2C(=O)Nc3c(c(C)nn3Cc3ccccc3)[C@@H]2c2ccc(F)cc2)c1
IC50 [1]: > 15 µM

Cc1nn(-c2ccccc2)c2c1[C@H](c1ccc(F)cc1)[C@H](NC(=O)c1cccc(I)c1)C(=O)N2
IC50 [1]: 7.1 µM

CCOC1=Nc2c(c(C)nn2-c2ccccc2)[C@H](c2ccc(F)cc2)[C@@H]1NC(=O)c1cccc(C)c1
EC50 (BJ): > 25 µM
EC50 (HCC95 [2]): > 25 µM

Cc1cccc(C(=O)N[C@@H]2C(=O)Nc3n[nH]c(C)c3[C@@H]2c2ccc(F)cc2)c1
IC50 [1]: > 15 µM

Cc1cccc(C(=O)N[C@@H]2C(=O)N(C(C)C)c3c(c(C)nn3-c3ccccc3)[C@@H]2c2ccc(F)cc2)c1
IC50 [1]: 4.1 µM

CC(=O)N1C(=O)[C@@H](NC(=O)c2cccc(C)c2)[C@@H](c2ccc(F)cc2)c2c(C)nn(-c3ccccc3)c21
IC50 [1]: 5.6 µM

Cc1ccccc1C(=O)N[C@@H]1C(=O)Nc2c(c(C)nn2-c2ccccc2)[C@@H]1c1ccc(F)cc1
IC50 [1]: > 15 µM

Cc1nn(-c2ccccc2)c2c1[C@H](c1ccc(F)cc1)[C@H](NC(=O)c1ccc(Cl)c(Cl)c1)C(=O)N2
IC50 [1]: > 15 µM

Cc1cccc(C(=O)N[C@@H]2C(=O)Nc3c(c(C)nn3C3CCCC3)[C@@H]2c2ccc(F)cc2)c1 (racemic)
solubility kinetic [3]: 17.1 µM (≈ 7.64 µg/mL)
half-life at 0.8 µM [4]: 30 min
EC50 (BJ): > 25 µM
IC50 [1]: 0.3 µM
EC50 (HCC95 [2]): > 25 µM

CCCN1C(=O)[C@@H](NC(=O)c2cccc(C)c2)[C@@H](c2ccc(F)cc2)c2c1nn(CCC)c2C
EC50 (BJ): > 25 µM
EC50 (HCC95 [2]): > 25 µM

CCCCN1CCC(N(Cc2ccccc2)C(=O)Nc2ccc(Cl)c(Cl)c2)CC1
Activity (HCC95 [5]): inactive

CCn1nc(C)c2c1NC(=O)[C@@H](NC(=O)c1cccc(C)c1)[C@H]2c1ccc(F)cc1 (racemic)
solubility kinetic [3]: 92.8 µM (≈ 37.7 µg/mL)
half-life at 0.8 µM [4]: 36 min
EC50 (BJ): > 25 µM
EC50 (HCC95 [2]): > 25 µM

CCN1C(=O)[C@@H](NC(=O)c2cccc(C)c2)[C@@H](c2ccc(F)cc2)c2c(C)nn(C3CCCC3)c21
IC50 [1]: 0.8 µM

Cc1cccc(C(=O)N[C@@H]2C(=O)Nc3c(c(C)nn3-c3ccccc3)[C@@H]2c2ccc(F)cc2)c1 (racemic)
solubility kinetic [3]: 5.5 µM (≈ 2.5 µg/mL)
half-life at 0.8 µM [4]: 66 min
EC50 (BJ): > 25 µM
IC50 [1]: 1.4 µM
EC50 (HCC95 [2]): > 25 µM

Cc1cccc(C(=O)N[C@@H]2C(=O)Nc3c(c(C)nn3-c3ccccc3)[C@@H]2c2ccccc2)c1
IC50 [1]: 4 µM

Cc1cccc(C(=O)N[C@@H]2C(=O)N(C)c3c(c(C)nn3C(C)(C)C)[C@@H]2c2ccc(F)cc2)c1
IC50 [1]: 2.3 µM

Cc1cccc(C(=O)N[C@@H]2C(=O)Nc3c(c(C)nn3-c3ccccc3)[C@@H]2Cc2ccccc2)c1
IC50 [1]: 3 µM

CCC(C)n1nc(C)c2c1NC(=O)[C@@H](NC(=O)c1cccc(C)c1)[C@H]2c1ccc(F)cc1 (stereo in doubt; 22b)
IC50 [1]: 0.6 µM

CCC[C@H]1c2c(C)nn(-c3ccccc3)c2NC(=O)[C@H]1NC(=O)c1cccc(C)c1
IC50 [1]: 3.1 µM

Cc1cccc(C(=O)N[C@@H]2C(=O)Nc3c(c(C)nn3-c3ccccc3)[C@@H]2C2CCCCC2)c1
IC50 [1]: 1.3 µM

Cc1cccc(C(=O)N[C@@H]2C(=O)Nc3c(c(C)nn3-c3ccccc3)[C@@H]2c2ccc(F)nc2)c1
IC50 [1]: 3.5 µM

CCCn1nc(C)c2c1NC(=O)[C@@H](NC(=O)c1cccc(C)c1)[C@H]2c1ccc(F)cc1
IC50 [1]: 1.2 µM

CCN1C(=O)[C@@H](NC(=O)c2cccc(C)c2)[C@@H](c2ccc(F)cc2)c2c(C)nn(C3CC3)c21 (racemic)
solubility kinetic [3]: 46.1 µM (≈ 20.6 µg/mL)
half-life at 0.8 µM [4]: < 6 min
EC50 (BJ): > 25 µM
IC50 [1]: 0.2 µM
EC50 (HCC95 [2]): > 25 µM

Cc1cncc(C(=O)N[C@@H]2C(=O)Nc3c(c(C)nn3-c3ccccc3)[C@@H]2c2ccc(F)cc2)c1
IC50 [1]: > 15 µM

CCCn1nc(C)c2c1N(CC)C(=O)[C@@H](NC(=O)c1cccc(C)c1)[C@H]2c1ccc(F)cc1 (racemic)
solubility kinetic [3]: 10.9 µM (≈ 4.89 µg/mL)
half-life at 0.8 µM [4]: < 6 min
EC50 (BJ): > 25 µM
IC50 [1]: 0.2 µM
EC50 (HCC95 [2]): > 25 µM

Cc1cccc(C(=O)N[C@@H]2C(=O)Nc3c(c(C)nn3C(C)(C)C)[C@@H]2c2ccc(F)cc2)c1
IC50 [1]: 0.5 µM

CCN1C(=O)[C@@H](NC(=O)c2cccc(C)c2)[C@@H](c2ccc(F)cc2)c2c(C)nn(-c3ccccc3)c21 (relative stereo)
inhibition [6]: inactive
inhibition [7]: Active
Activity (HCC95 [5]): inactive
EC50 (BJ): > 25 µM
EC50 (HCC95 [2]): > 25 µM
inhibition [8]: inactive
inhibition [9]: inactive

CCC(C)n1nc(C)c2c1NC(=O)[C@@H](NC(=O)c1cccc(C)c1)[C@H]2c1ccc(F)cc1 (stereo in doubt; 22a)
IC50 [1]: 0.7 µM

Cc1cccc(C(=O)N[C@@H]2C(=O)Nc3c(c(C)nn3C3CC3)[C@@H]2c2ccc(F)cc2)c1
IC50 [1]: 2 µM

CC(=O)CN1C(=O)[C@@H](NC(=O)c2cccc(C)c2)[C@@H](c2ccc(F)cc2)c2c(C)nn(-c3ccccc3)c21
IC50 [1]: 7.1 µM

Cc1nn(-c2ccccc2)c2c1[C@H](c1ccc(F)cc1)[C@H](NC(=O)c1ccccc1)C(=O)N2
IC50 [1]: 13 µM

Cc1ccc([C@H]2c3c(C)nn(-c4ccccc4)c3NC(=O)[C@H]2NC(=O)c2cccc(C)c2)cc1 (relative stereo)
solubility kinetic [3]: 1.1 µM (≈ 0.496 µg/mL)
half-life at 0.8 µM [4]: 18 min
EC50 (BJ): > 25 µM
IC50 [1]: 5.1 µM
EC50 (HCC95 [2]): > 25 µM

Cc1cccc(C(=O)N[C@@H]2C(=O)Nc3c(c(C)nn3-c3ccccc3)[C@@H]2c2cccc(F)c2)c1
IC50 [1]: 7.1 µM

Cc1cccc(C(=O)N[C@H]2C(=O)Nc3c(c(C)nn3-c3ccccc3)[C@@H]2c2ccc(F)cc2)c1 (racemic)
Activity (HCC95 [5]): inactive
EC50 (BJ): > 25 µM
EC50 (HCC95 [2]): > 25 µM
